# According to ChEMBL document CHEMBL3046238, “Synthesis and biological activity evaluation of 1,2,3-thiadiazole derivatives as potential elicitors with highly systemic acquired resistance” (2009):
# Calls of active or inactive are those of the source. The calls are words filed in the database; no cut-off is given here.
# Legend:
# Type in all cases: functional
# [1] = tested on: Fusarium oxysporum f. sp. vasinfectum; experiment: Antifungal activity against Fusarium oxysporum f. sp. vasinfectum assessed as growth inhibition at 50 ug/mL measured after 2 days post dose; settings: 48 h, read-out: GI
# [2] = tested on: Botryosphaeria berengeriana; experiment: Antifungal activity against Botryosphaeria berengeriana assessed as growth inhibition at 50 ug/mL measured after 2 days post dose
# Ceratobasidium cereale = experiment: Antifungal activity against Ceratobasidium cereale assessed as growth inhibition at 50 ug/mL measured after 2 days post dose
# Puccinia triticina [3] = experiment: Antifungal activity against Puccinia triticina inoculated on 500 ug/mL compound pre-treated wheat plants with 3 to 5 leaves assessed as growth inhibition
# Method in brief: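 Healthy wheat plants at the 3-5 leaf stage were sprayed with compound (500 μg/mL) and then inoculated with spores. Inhibition percentage was calculated against the corresponding spore stack.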
# Fusarium fujikuroi = experiment: Antifungal activity against Fusarium fujikuroi assessed as growth inhibition at 50 ug/mL measured after 2 days post dose; settings: 48 h, read-out: GI
# Colletotrichum lagenaria = experiment: Antifungal activity against Colletotrichum lagenaria assessed as growth inhibition at 50 ug/mL measured after 2 days post dose; settings: 48 h, read-out: GI
# Tobacco mosaic virus [4] = experiment: In vivo antiviral activity against Tobacco mosaic virus (TMV) infected tobacco leaves exposed to 500 ug/mL for 20 min assessed as inhibition of viral growth measured 72 hr post compound treatment compound by half-leaf juice rubbing method
# Method in brief: (§1)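 Half-leaf method on tobacco. A fresh leaf from a plant at the 5-6 leaf age was rub-inoculated with TMV (5.88×10-2 μg/mL) and cut along the main vein. One half was immersed in compound solution and the other in double-distilled water, each for 20 min. Halves were kept at 25 °C and 100% humidity for 72 h, then lesions were counted. Three replicates were run. Inhibition = (CK−A)/CK×100 from mean lesion numbers.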
# Alternaria kikuchiana = experiment: Antifungal activity against Alternaria kikuchiana assessed as growth inhibition at 50 ug/mL measured after 2 days post dose; settings: 48 h, read-out: GI
# Tobacco mosaic virus [5] = experiment: Antiviral activity against Tobacco mosaic virus (TMV) infected tobacco leaves exposed to 500 ug/mL for 20 min assessed as inhibition of viral growth measured 72 hr post compound treatment compound by half-leaf juice rubbing method; method in brief: as §1
# Alternaria solani = experiment: Antifungal activity against Alternaria solani assessed as growth inhibition at 50 ug/mL measured after 2 days post dose; settings: 48 h, read-out: GI
# Tobacco mosaic virus [6] = experiment: (§2) Induction of systemic acquired resistance against Tobacco mosaic virus (TMV) in tobacco plants exposed to 500 ug/mL compound through leaf spray followed by 7 days culture under green house conditions assessed as inhibition of viral growth in leaves infected with Tobacco mosaic virus (TMV) measured 72 hr post viral infection by half-leaf juice rubbing method; set-up: scale not given: the % may be the effect or the level left
# Method in brief: (§3)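 Tobacco plants received compound by leaf spray or by soil irrigation, with double-distilled water as CK. Newly grown leaves were then rub-inoculated with TMV (5.88×10-2 μg/mL), and plants were kept at 25 °C for 72 h. Lesions on inoculated leaves were counted. Inhibition = (CK−A)/CK×100 from mean lesion numbers versus control.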
# Ustilaginoidea virens = experiment: Antifungal activity against Villosiclava virens assessed as growth inhibition at 50 ug/mL measured after 2 days post dose; settings: 48 h, read-out: GI
# Fusarium oxysporum = experiment: Antifungal activity against Fusarium oxysporum assessed as growth inhibition at 50 ug/mL measured after 2 days post dose; settings: 48 h, read-out: GI
# Sclerotinia sclerotiorum = experiment: Antifungal activity against Sclerotinia sclerotiorum assessed as growth inhibition at 50 ug/mL measured after 2 days post dose; settings: 48 h, read-out: GI
# Phomopsis asparagi = experiment: Antifungal activity against Phomopsis asparagi assessed as growth inhibition at 50 ug/mL measured after 2 days post dose; settings: 48 h, read-out: GI
# Mycosphaerella arachidis = experiment: Antifungal activity against Mycosphaerella arachidis assessed as growth inhibition at 50 ug/mL measured after 2 days post dose; settings: 48 h, read-out: GI
# Rhizoctonia solani = experiment: Antifungal activity against Rhizoctonia solani assessed as growth inhibition at 50 ug/mL measured after 2 days post dose
# Botrytis cinerea = experiment: Antifungal activity against Botryotinia fuckeliana assessed as growth inhibition at 50 ug/mL measured after 2 days post dose; settings: 48 h, read-out: GI
# Phytophthora infestans = experiment: Antifungal activity against Phytophthora infestans assessed as growth inhibition at 50 ug/mL measured after 2 days post dose
# Method in brief: (§4)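 Compound stock at 500 μg/mL in DMF, diluted with sterile water in the dish and mixed into potato dextrose agar before setting. A 4 mm diameter fungal plug is placed on the plate and cultured at 24-26 °C. Colony diameter is measured after 2 days.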
# [7] = tested on: Colletotrichum gloeosporioides; experiment: Antifungal activity against Glomerella cingulata assessed as growth inhibition at 50 ug/mL measured after 2 days post dose; settings: 48 h, read-out: GI
# Fusarium graminearum = experiment: Antifungal activity against Fusarium graminearum assessed as growth inhibition at 50 ug/mL measured after 2 days post dose; settings: 48 h, read-out: GI; method in brief: as §4
# Tobacco mosaic virus [8] = experiment: as §2, with “50” for “500”; set-up: scale not given: the % may be the effect or the level left; method in brief: as §3
# Cytospora mali = experiment: Antifungal activity against Valsa mali assessed as growth inhibition at 50 ug/mL measured after 2 days post dose; settings: 48 h, read-out: GI
# Alternaria mali = experiment: Antifungal activity against Alternaria mali assessed as growth inhibition at 50 ug/mL measured after 2 days post dose; settings: 48 h, read-out: GI
# Tobacco mosaic virus [9] = experiment: as §2, with “irrigation based soil treatment” for “leaf spray”; set-up: scale not given: the % may be the effect or the level left; method in brief: as §3
# Tobacco mosaic virus [10] = experiment: as §2, with “50” for “500”, “irrigation based soil treatment” for “leaf spray”; set-up: scale not given: the % may be the effect or the level left; method in brief: as §3
# Tobacco mosaic virus [11] = experiment: Antiviral activity against Tobacco mosaic virus (TMV) infected tobacco leaves exposed to 50 ug/mL for 20 min assessed as inhibition of viral growth measured 72 hr post compound treatment compound by half-leaf juice rubbing method; method in brief: as §1
# Tobacco mosaic virus [12] = experiment: Antiviral activity against Tobacco mosaic virus (TMV) infected tobacco leaves exposed to 1000 ug/mL for 20 min assessed as inhibition of viral growth measured 72 hr post compound treatment compound by half-leaf juice rubbing method; method in brief: as §1
# Tobacco mosaic virus [13] = experiment: In vivo antiviral activity against Tobacco mosaic virus (TMV) infected tobacco leaves exposed to 50 ug/mL for 20 min assessed as inhibition of viral growth measured 72 hr post compound treatment compound by half-leaf juice rubbing method; method in brief: as §1
# Tobacco mosaic virus [14] = experiment: In vivo antiviral activity against Tobacco mosaic virus (TMV) infected tobacco leaves exposed to 100 ug/mL for 20 min assessed as inhibition of viral growth measured 72 hr post compound treatment compound by half-leaf juice rubbing method; method in brief: as §1
# Tobacco mosaic virus [15] = experiment: Antiviral activity against Tobacco mosaic virus (TMV) infected tobacco leaves exposed to 100 ug/mL for 20 min assessed as inhibition of viral growth measured 72 hr post compound treatment compound by half-leaf juice rubbing method; method in brief: as §1
# Tobacco mosaic virus [16] = experiment: as §2, with “100” for “500”; set-up: scale not given: the % may be the effect or the level left; method in brief: as §3
# Tobacco mosaic virus [17] = experiment: In vivo antiviral activity against Tobacco mosaic virus (TMV) infected tobacco leaves exposed to 2000 ug/mL for 20 min assessed as inhibition of viral growth measured 72 hr post compound treatment compound by half-leaf juice rubbing method; method in brief: as §1
# Tobacco mosaic virus [18] = experiment: as §2, with “1000” for “500”; set-up: scale not given: the % may be the effect or the level left; method in brief: as §3
# Tobacco mosaic virus [19] = experiment: as §2, with “2000” for “500”, “irrigation based soil treatment” for “leaf spray”; set-up: scale not given: the % may be the effect or the level left; method in brief: as §3
# Tobacco mosaic virus [20] = experiment: as §2, with “100” for “500”, “irrigation based soil treatment” for “leaf spray”; set-up: scale not given: the % may be the effect or the level left; method in brief: as §3
# Tobacco mosaic virus [21] = experiment: as §2, with “2000” for “500”; set-up: scale not given: the % may be the effect or the level left; method in brief: as §3
# Tobacco mosaic virus [22] = experiment: Antiviral activity against Tobacco mosaic virus (TMV) infected tobacco leaves exposed to 2000 ug/mL for 20 min assessed as inhibition of viral growth measured 72 hr post compound treatment compound by half-leaf juice rubbing method; method in brief: as §1
# Tobacco mosaic virus [23] = experiment: In vivo antiviral activity against Tobacco mosaic virus (TMV) infected tobacco leaves exposed to 1000 ug/mL for 20 min assessed as inhibition of viral growth measured 72 hr post compound treatment compound by half-leaf juice rubbing method; method in brief: as §1
# Tobacco mosaic virus [24] = experiment: as §2, with “1000” for “500”, “irrigation based soil treatment” for “leaf spray”; set-up: scale not given: the % may be the effect or the level left; method in brief: as §3
# Tobacco mosaic virus [25] = experiment: as §2, with “10” for “500”, “irrigation based soil treatment” for “leaf spray”; set-up: scale not given: the % may be the effect or the level left
# Method in brief: (§5)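 Tobacco plants receive compound either as leaf spray or as soil irrigation. Newly grown leaves are then rubbed with TMV (5.88 × 10-2 μg/mL). Plants are held 72 h at 25 °C and viral lesions are counted. Inhibition ratio = (CK − A)/CK × 100, from mean lesion numbers versus control. Water is CK; tiadinil and BTH are positive controls.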
# Tobacco mosaic virus [26] = experiment: as §2, with “10” for “500”; set-up: scale not given: the % may be the effect or the level left; method in brief: as §5
# Tobacco mosaic virus [27] = experiment: In vivo antiviral activity against Tobacco mosaic virus (TMV) infected tobacco leaves exposed to 10 ug/mL for 20 min assessed as inhibition of viral growth measured 72 hr post compound treatment compound by half-leaf juice rubbing method
# Tobacco mosaic virus [28] = experiment: Antiviral activity against Tobacco mosaic virus (TMV) infected tobacco leaves exposed to 10 ug/mL for 20 min assessed as inhibition of viral growth measured 72 hr post compound treatment compound by half-leaf juice rubbing method
# Method in brief: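 Direct (in vitro) anti-TMV test by half-leaf method. A tobacco leaf at 5-6 leaf age is rubbed with TMV (5.88 × 10-2 μg/mL) and cut along the main vein. One half is immersed in compound and the other in double-distilled water for 20 min. Halves are kept 72 h at 25 °C and 100% humidity, then lesions are counted. Inhibition is derived from mean lesion numbers on the two halves. Triplicates; DHT is the positive control.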
# Puccinia triticina [29] = experiment: Antifungal activity against Puccinia triticina inoculated on 100 ug/mL compound pre-treated wheat plants with 3 to 5 leaves assessed as growth inhibition
SMILES,growth inhibition (GI) (Puccinia triticina [3]) [%],growth inhibition (GI) (Tobacco mosaic virus [4]) [%],growth inhibition (GI) (Tobacco mosaic virus [5]) [%],Activity (Tobacco mosaic virus [6]) [%],Activity (Tobacco mosaic virus [8]) [%],Activity (Tobacco mosaic virus [9]) [%],Activity (Tobacco mosaic virus [10]) [%],growth inhibition (GI) (Tobacco mosaic virus [11]) [%],growth inhibition (GI) (Tobacco mosaic virus [12]) [%],growth inhibition (GI) (Tobacco mosaic virus [13]) [%],growth inhibition (GI) (Tobacco mosaic virus [14]) [%],growth inhibition (GI) (Tobacco mosaic virus [15]) [%],Activity (Tobacco mosaic virus [16]) [%],Activity (Tobacco mosaic virus [18]) [%],Activity (Tobacco mosaic virus [19]) [%],Activity (Tobacco mosaic virus [20]) [%],Activity (Tobacco mosaic virus [21]) [%],growth inhibition (GI) (Tobacco mosaic virus [22]) [%],growth inhibition (GI) (Tobacco mosaic virus [23]) [%],Activity (Tobacco mosaic virus [24]) [%],other results
Cc1ccc(NC(=O)c2snnc2C)cc1Cl [TIADINIL],40,0,0,40,63,–,–,–,–,–,–,–,–,–,–,–,–,–,–,–,inhibition of growth at 50 µg/mL [1]: 5.3%; growth inhibition (GI) [2]: inactive; growth inhibition (GI) (Ceratobasidium cereale): inactive; inhibition of growth at 50 µg/mL (Fusarium fujikuroi): 0%; inhibition of growth at 50 µg/mL (Colletotrichum lagenaria): 22.8%; inhibition of growth at 50 µg/mL (Alternaria kikuchiana): 0%; inhibition of growth at 50 µg/mL (Alternaria solani): 0%; inhibition of growth at 50 µg/mL (Ustilaginoidea virens): 12%; inhibition of growth at 50 µg/mL (Fusarium oxysporum): 12.5%; inhibition of growth at 50 µg/mL (Sclerotinia sclerotiorum): 34.4%; inhibition of growth at 50 µg/mL (Phomopsis asparagi): 60%; inhibition of growth at 50 µg/mL (Mycosphaerella arachidis): 13.6%; growth inhibition (GI) (Rhizoctonia solani): inactive; inhibition of growth at 50 µg/mL (Botrytis cinerea): 23.9%; growth inhibition (GI) (Phytophthora infestans): inactive; inhibition of growth at 50 µg/mL [7]: 51.6%; inhibition of growth at 50 µg/mL (Fusarium graminearum): 25%; inhibition of growth at 50 µg/mL (Cytospora mali): 3.6%; inhibition of growth at 50 µg/mL (Alternaria mali): 32.1%
O=C1NCNC(=O)N1,–,42,49,5,–,8,–,–,–,–,–,–,–,–,–,–,–,–,–,–,–
CC(N)CC(=O)O (stereo not drawn),–,5,7,50,0,72,46,0,0,0,9,4,30,55,80,54,65,5,10,80,growth inhibition (GI) (Tobacco mosaic virus [17]): 8%
CSC(=O)c1cccc2nnsc12 [ACIBENZOLAR-S-METHYL],0,8,4,95,92,95,92,0,8,15,10,2,95,97,–,96,–,–,–,98,Activity (Tobacco mosaic virus [25]): 63%; Activity (Tobacco mosaic virus [26]): 50%; growth inhibition (GI) (Tobacco mosaic virus [27]): 6%; growth inhibition (GI) (Tobacco mosaic virus [28]): 0%
N#Cc1c(Cl)c(Cl)c(Cl)c(C#N)c1Cl [CHLOROTHALONIL],–,–,–,–,–,–,–,–,–,–,–,–,–,–,–,–,–,–,–,–,growth inhibition (GI) (Puccinia triticina [29]): 100%
"O=C(O)c1cccc2nnsc12 [1,2,3-benzothia-diazole-7-carboxylic acid]",–,5,3,5,3,5,10,7,6,0,8,5,0,8,2,0,12,8,18,8,–
